Measurements from ChEMBL document CHEMBL3797137, “New ligands of the ghrelin receptor based on the 1,2,4-triazole scaffold by introduction of a second chiral center” (Bioorg Med Chem Lett, 2016).
The source made the active and inactive calls. No cut-off for these calls is given here.

Experiments:
[1] = target: T1, Growth hormone secretagogue receptor type 1 (Homo sapiens, UniProt Q92847); experiment: Agonist activity at human GHS-R1a expressed in HEK293T cells after 45 mins by HTRF-based IP3 turnover assay; format: functional, cell-based, HEK-293T; conditions: for Emax: HEK-293T
[2] = target: T1, Growth hormone secretagogue receptor type 1; experiment: Competitive binding affinity to human SNAP-tagged GHS-R1a expressed in HEK293T cells incubated at 4 degC for 3 hrs or at room temperature for 1 hr by Tag-lite assay; format: cell-based, HEK-293T
Outline: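 Tag-lite binding measured by FRET between terbium cryptate attached to SNAP-tag-fused GHS-R1a and a red fluorescent high-affinity ghrelin ligand. Ki obtained from the fluorescent binding data.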

[3] = target: T1, Growth hormone secretagogue receptor type 1; experiment: Displacement of [125I]-His9-ghrelin from human GHS-R1a transfected in pig LLC PK-1 cell membranes after 60 mins by gamma counting method
Outline: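 Competition binding on membranes from LLC PK-1 cells transfected with GHS-R1a, using 0.3 nM ¹²⁵I-His9-ghrelin against increasing compound concentrations. Ki derived from the binding curves.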

[4] = target: T1, Growth hormone secretagogue receptor type 1; experiment: Antagonist activity at human GHS-R1a transfected in CHO cells assessed as inhibition of ghrelin-induced intracellular calcium mobilization measured over 60 secs by fluo-4AM dye-based fluorometric method; format: functional, cell-based
[5] = target: T1, Growth hormone secretagogue receptor type 1; experiment: Antagonist activity at human GHS-R1a transfected in mouse LTK cells after 6 hrs by CRE/luciferase reporter gene assay in presence of ghrelin and rolipram; format: functional, cell-based
Outline: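 Mouse LTK- cells stably carrying a CMV minimal promoter–3×CRE–luciferase construct, incubated 6 h with rolipram, saturating ghrelin and varied compound concentrations. Cells were then lysed and luminescence read. IC50 fitted from the curves.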

[6] = target: T1, Growth hormone secretagogue receptor type 1; experiment: Partial agonist activity at human GHS-R1a expressed in HEK293T cells at 10^-5 M after 45 mins by HTRF-based IP3 turnover assay; format: functional, cell-based; conditions: HEK-293T
[7] = target: T1, Growth hormone secretagogue receptor type 1; experiment: Inverse agonist activity at human GHS-R1a expressed in HEK293T cells after 45 mins by HTRF-based IP3 turnover assay; format: functional, cell-based, HEK-293T; conditions: for Emax: HEK-293T
[8] = target: T1, Growth hormone secretagogue receptor type 1; experiment: Antagonist activity at human GHS-R1a expressed in HEK293T cells assessed as inhibition of ghrelin-induced stimulation at 10^-5 M after 45 mins by HTRF-based IP3 turnover assay; format: functional, cell-based; conditions: HEK-293T
[9] = target: T1, Growth hormone secretagogue receptor type 1; experiment: Antagonist activity at human GHS-R1a expressed in HEK293T cells assessed as inhibition of ghrelin-induced stimulation after 45 mins by HTRF-based IP3 turnover assay; format: functional, cell-based; conditions: HEK-293T

T1 sequence (Q92847 whole entry): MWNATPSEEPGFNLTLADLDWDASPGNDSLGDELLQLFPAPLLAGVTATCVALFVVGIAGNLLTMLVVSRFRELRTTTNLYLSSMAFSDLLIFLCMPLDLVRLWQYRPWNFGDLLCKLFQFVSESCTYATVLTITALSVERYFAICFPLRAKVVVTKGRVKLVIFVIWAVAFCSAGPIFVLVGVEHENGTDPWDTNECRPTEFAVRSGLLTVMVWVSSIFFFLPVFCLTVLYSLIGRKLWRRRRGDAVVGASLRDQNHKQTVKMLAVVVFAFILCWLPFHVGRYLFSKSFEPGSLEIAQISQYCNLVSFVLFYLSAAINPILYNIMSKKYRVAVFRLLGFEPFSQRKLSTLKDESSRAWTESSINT

COc1ccc(Cn2c([C@@H](Cc3c[nH]c4ccccc34)NC=O)nnc2[C@@H](Cc2c[nH]c3ccccc23)NC(=O)[C@@H](N)CCCCN)cc1
EC50 [1]: 10 nM | Emax [1]: 89% | Ki [2]: 8 nM

COc1ccc(Cn2c([C@@H](N)Cc3ccccc3)nnc2[C@@H](Cc2c[nH]c3ccccc23)NC(=O)c2ccccn2)cc1
Ki [3]: 62 nM | IC50 [4]: 150 nM | IC50 [5]: 320 nM

COc1ccc(Cn2c([C@H](Cc3ccccc3)NC(C)=O)nnc2[C@@H](Cc2c[nH]c3ccccc23)NC(=O)C(C)(C)N)cc1
Ki [3]: > 1000 nM | IC50 [4]: > 1000 nM | IC50 [5]: > 1000 nM

COc1ccc(Cn2c([C@@H](Cc3c[nH]c4ccccc34)NC(=O)[C@H](CC(C)C)NC(=O)[C@H](CC(C)C)NC(C)=O)nnc2[C@@H](Cc2c[nH]c3ccccc23)NC(=O)C(C)(C)O)cc1
EC50 [1]: 74 nM | Emax [1]: 75% | Ki [2]: 3 nM

COc1ccc(Cn2c([C@H](N)Cc3ccccc3)nnc2[C@@H](Cc2c[nH]c3ccccc23)NC(=O)C(C)(C)N)cc1
Ki [3]: 154 nM | IC50 [4]: 135 nM | IC50 [5]: 115 nM

COc1ccc(Cn2c([C@@H](Cc3c[nH]c4ccccc34)NC(C)=O)nnc2[C@@H](Cc2c[nH]c3ccccc23)NC(=O)[C@@H](N)CCCCN)cc1
EC50 [1]: 4 nM | Emax [1]: 89% | Ki [2]: 2.5 nM

COc1ccc(Cn2c([C@H](Cc3c[nH]c4ccccc34)NC=O)nnc2[C@@H](Cc2c[nH]c3ccccc23)NC(=O)c2ccccn2)cc1
Ki [3]: 154 nM | IC50 [4]: 1200 nM | IC50 [5]: 410 nM

COc1ccc(Cn2c([C@@H](Cc3ccccc3)NC(C)=O)nnc2[C@@H](Cc2c[nH]c3ccccc23)NC(=O)c2ncccc2F)cc1
Ki [3]: 4 nM | IC50 [4]: 2 nM | IC50 [5]: 2 nM | Activity [6]: Active

COc1ccc(Cn2c([C@@H](Cc3c[nH]c4ccccc34)NC(=O)[C@H](CC(C)C)NC(=O)[C@H](CC(C)C)NC(C)=O)nnc2[C@@H](Cc2c[nH]c3ccccc23)NC(=O)[C@@H](N)CCCCN)cc1
EC50 [7]: 70 nM | Emax [7]: -37% | Ki [2]: 110 nM

COc1ccc(Cn2c([C@@H](Cc3ccccc3)NC(C)=O)nnc2[C@@H](Cc2c[nH]c3ccccc23)NC(=O)[C@@H]2CNCCO2)cc1
Ki [3]: 2 nM | IC50 [4]: 3 nM | IC50 [5]: 9 nM | Activity [6]: Active

COc1ccc(Cn2c([C@@H](Cc3c[nH]c4ccccc34)NC(=O)[C@H](CC(C)C)NC(=O)[C@H](CC(C)C)NC(C)=O)nnc2[C@@H](Cc2c[nH]c3ccccc23)NC(=O)C(C)(C)N)cc1
EC50 [1]: 0.8 nM | Emax [1]: 80% | Ki [2]: 30 nM

COc1ccc(Cn2c([C@@H](Cc3c[nH]c4ccccc34)NC(C)=O)nnc2[C@@H](Cc2c[nH]c3ccccc23)NC(=O)C(C)(C)N)cc1
Ki [3]: 12 nM | IC50 [5]: 22 nM

COc1ccc(Cn2c([C@@H](Cc3ccccc3)NC(C)=O)nnc2[C@@H](Cc2c[nH]c3ccccc23)NC(=O)c2ccccn2)cc1
Activity [6]: Active

COc1ccc(Cn2c([C@@H](Cc3c[nH]c4ccccc34)NC(=O)C(CC(C)C)C(=O)N[C@@H](CC(C)C)C(N)=O)nnc2[C@@H](Cc2c[nH]c3ccccc23)NC(=O)[C@@H](N)CCCCN)cc1 (mixture of isomers)
EC50 [1]: 170 nM | Emax [1]: 60% | Ki [2]: 210 nM

COc1ccc(Cn2c([C@H](Cc3c[nH]c4ccccc34)NC(=O)[C@H]3CNCCO3)nnc2[C@@H](Cc2c[nH]c3ccccc23)NC(=O)[C@@H](CC(C)C)NC(=O)[C@@H](CC(C)C)NC(C)=O)cc1 (stereo in doubt)
EC50 [1]: 60 nM | Emax [1]: 75% | Ki [2]: 50 nM

COc1ccc(Cn2c([C@@H](Cc3ccccc3)NC(C)=O)nnc2[C@@H](Cc2c[nH]c3ccccc23)NC(=O)CO)cc1
Ki [3]: 0.8 nM | IC50 [4]: 2 nM | inhibition [8]: Active | IC50 [5]: 8 nM | Activity [6]: Active

COc1ccc(Cn2c(C(Cc3c[nH]c4ccccc34)NC(=O)C3CCNCC3)nnc2[C@@H](Cc2c[nH]c3ccccc23)NC(=O)C(CC(C)C)NC(=O)C(CC(C)C)NC(C)=O)cc1 (single isomer, unassigned)
EC50 [1]: 4.4 nM | Emax [1]: 108% | Ki [2]: 2 nM

COc1ccc(Cn2c([C@@H](Cc3ccccc3)NC(C)=O)nnc2[C@@H](Cc2c[nH]c3ccccc23)NC(=O)C(C)(C)N)cc1
Ki [3]: 46 nM | IC50 [4]: 90 nM | IC50 [5]: 70 nM

COC(=O)C(CC(C)C)C(=O)N[C@H](Cc1c[nH]c2ccccc12)c1nnc([C@@H](Cc2c[nH]c3ccccc23)NC(=O)[C@@H](N)CCCCN)n1Cc1ccc(OC)cc1 (mixture of isomers)
EC50 [1]: 20 nM | Emax [1]: 81% | Ki [2]: 17 nM

COc1ccc(Cn2c([C@@H](Cc3ccccc3)NC=O)nnc2[C@@H](Cc2c[nH]c3ccccc23)NC(=O)C(C)(C)N)cc1
Ki [3]: 59 nM | IC50 [4]: 43 nM | IC50 [5]: 113 nM

COc1ccc(Cn2c([C@@H](Cc3ccccc3)NC(C)=O)nnc2[C@@H](Cc2c[nH]c3ccccc23)NC(=O)C2=CCCCO2)cc1
Ki [3]: 9 nM | IC50 [4]: 4 nM | IC50 [5]: 3 nM | Activity [6]: Active

COc1ccc(Cn2c([C@@H](N)Cc3c[nH]c4ccccc34)nnc2[C@@H](Cc2c[nH]c3ccccc23)NC(=O)C(C)(C)N)cc1
Ki [3]: > 1000 nM | IC50 [4]: > 1000 nM | IC50 [5]: > 1000 nM

COc1ccc(Cn2c([C@H](Cc3c[nH]c4ccccc34)NC(C)=O)nnc2[C@@H](Cc2c[nH]c3ccccc23)NC(=O)c2ccccn2)cc1
Ki [3]: 62 nM | IC50 [4]: 190 nM | IC50 [5]: 100 nM

COc1ccc(Cn2c([C@@H](N)Cc3ccccc3)nnc2[C@@H](Cc2c[nH]c3ccccc23)NC(=O)C(C)(C)N)cc1
Ki [3]: > 1000 nM | IC50 [4]: > 1000 nM | IC50 [5]: > 1000 nM

COc1ccc(Cn2c([C@@H](Cc3ccccc3)NC=O)nnc2[C@@H](Cc2c[nH]c3ccccc23)NC(=O)c2ccccn2)cc1
Ki [3]: 8 nM | IC50 [4]: 3 nM | IC50 [5]: 8 nM | Activity [6]: Active

CC(C)C[C@H](NC(=O)[C@H](CC(C)C)NC(=O)[C@@H](Cc1c[nH]c2ccccc12)NC(=O)[C@H](Cc1ccccc1)NC(=O)[C@@H](Cc1c[nH]c2ccccc12)NC(=O)[C@@H](N)CCCCN)C(N)=O
EC50 [7]: 100 nM | Emax [7]: -55% | Ki [2]: 255 nM

COc1ccc(Cn2c([C@@H](Cc3c[nH]c4ccccc34)NC(=O)CO)nnc2[C@@H](Cc2c[nH]c3ccccc23)NC(=O)[C@H](CC(C)C)NC(=O)[C@H](CC(C)C)NC(C)=O)cc1
Ki [2]: 3 nM | Emax [9]: 0%

COc1ccc(Cn2c([C@H](N)Cc3ccccc3)nnc2[C@@H](Cc2c[nH]c3ccccc23)NC(=O)c2ccccn2)cc1
Ki [3]: 18 nM | IC50 [4]: 4 nM | IC50 [5]: 7 nM

COc1ccc(Cn2c([C@@H](Cc3ccccc3)NC(C)=O)nnc2[C@@H](Cc2c[nH]c3ccccc23)NC(=O)c2cc(F)cc(F)n2)cc1
Ki [3]: 11 nM | IC50 [4]: 4 nM | IC50 [5]: 4 nM | Activity [6]: Active

COc1ccc(Cn2c([C@H](Cc3c[nH]c4ccccc34)NC(C)=O)nnc2[C@@H](Cc2c[nH]c3ccccc23)NC(=O)C(C)(C)N)cc1
Ki [3]: > 1000 nM | IC50 [4]: > 1000 nM | IC50 [5]: > 1000 nM

COc1ccc(Cn2c([C@H](N)Cc3c[nH]c4ccccc34)nnc2[C@@H](Cc2c[nH]c3ccccc23)NC(=O)C(C)(C)N)cc1
Ki [3]: 131 nM | IC50 [4]: 90 nM | IC50 [5]: 130 nM

COc1ccc(Cn2c([C@@H](Cc3c[nH]c4ccccc34)NC=O)nnc2[C@@H](Cc2c[nH]c3ccccc23)NC(=O)C(C)(C)N)cc1
Ki [3]: 46 nM | IC50 [4]: 33 nM | IC50 [5]: 60 nM

COC(=O)[C@H](CC(C)C)NC(=O)C(CC(C)C)C(=O)N[C@H](Cc1c[nH]c2ccccc12)c1nnc([C@@H](Cc2c[nH]c3ccccc23)NC(=O)[C@@H](N)CCCCN)n1Cc1ccc(OC)cc1 (stereo not given in full)
EC50 [1]: 82 nM | Emax [1]: 82% | Ki [2]: 220 nM

COc1ccc(Cn2c([C@@H](Cc3c[nH]c4ccccc34)NC(C)=O)nnc2[C@@H](Cc2c[nH]c3ccccc23)NC(=O)c2ccccn2)cc1
Ki [3]: 9 nM | IC50 [4]: 3 nM | IC50 [5]: 2 nM
